Read-outs that look alike come from different tables or passages of the source. Marks after values point to notes of the source that are not given here.
T1: BJ6PAD (Bacillus subtilis, UniProt O07006)
T1 sequence (O07006 with tags, fused parts or gaps A39G/H105Y/L108V/E129D/F132Y/K134N/E136A/V138I/D139N/E142T/V143L/K146E): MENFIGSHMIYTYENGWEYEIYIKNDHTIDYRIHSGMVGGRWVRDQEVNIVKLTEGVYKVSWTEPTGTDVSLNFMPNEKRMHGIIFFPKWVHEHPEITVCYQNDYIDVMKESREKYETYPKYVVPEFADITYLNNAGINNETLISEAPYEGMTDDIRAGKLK

T2: BJ6PAD-N (Bacillus subtilis, UniProt O07006)
T2 sequence (O07006 with tags, fused parts or gaps A39G/H105Y/L108V/E129D/F132Y/K134N/E136A/V138I/D139N/E142T/V143L/K146E): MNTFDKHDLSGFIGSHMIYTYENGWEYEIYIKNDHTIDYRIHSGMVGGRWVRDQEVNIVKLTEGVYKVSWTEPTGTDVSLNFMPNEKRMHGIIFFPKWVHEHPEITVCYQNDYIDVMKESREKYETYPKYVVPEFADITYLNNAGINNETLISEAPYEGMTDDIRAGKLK

B1: BJ6PAD (Bacillus subtilis subsp. subtilis str. 168) (protein)
chain: T1 sequence (O07006 with tags, fused parts or gaps A39G/H105Y/L108V/E129D/F132Y/K134N/E136A/V138I/D139N/E142T/V143L/K146E)
B2: BJ6PAD-N (Bacillus subtilis subsp. subtilis str. 168) (protein)
chain: T2 sequence (O07006 with tags, fused parts or gaps A39G/H105Y/L108V/E129D/F132Y/K134N/E136A/V138I/D139N/E142T/V143L/K146E)

What was measured:
[1] = biological target: T1, BJ6PAD; test: Effects of metal ions and chemical reagents on enzyme activity, BJ6PAD; format: biochemical, Bacillus subtilis J6; conditions: 60 min incubation, no additive = 100%
Method in brief: (§1)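 His-tagged enzyme was expressed in E. coli BL21(DE3) and Ni-agarose purified. It was incubated 60 min with each metal ion (K⁺, Mg²⁺, Ca²⁺, Fe²⁺, Mn²⁺, Cu²⁺, Zn²⁺), EDTA, SDS or Triton X-100 at final concentrations of 1 or 5 mmol/L. Activity was then assayed in 50 mmol/L citrate-Na₂HPO₄ pH 6.0 at 37 ℃ for 5 min, stopped with methanol, with residual substrate by C18 HPLC at 280 nm. Done in triplicate.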

[2] = biological target: T2, BJ6PAD-N; test: Effects of metal ions and chemical reagents on enzyme activity, BJ6PAD-N; format: biochemical, Bacillus subtilis J6; conditions: 60 min incubation, no additive = 100%
Method in brief: as §1

[3] = biological target: T1, BJ6PAD; test: Specific enzyme activity towards phenolic acid substrates, BJ6PAD; format: biochemical, Bacillus subtilis J6; conditions: 37 ℃, pH 6.0; pCA, FA, CafA 10 mmol/L, SA 6 mmol/L
Method in brief: (§2)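 Both purified His-tagged enzymes were reacted at 37 ℃ in 50 mmol/L citrate-Na₂HPO₄ pH 6.0 for 5 min with three hydroxycinnamic acids at 10 mmol/L or sinapic-type acid at 6 mmol/L. Reactions were stopped with methanol, with an enzyme-free buffer control. Remaining substrate was measured by C18 HPLC at 280 nm. One IU is 1 µmol substrate converted/min; protein was by BCA, giving IU/mg. Done in triplicate.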

[4] = biological target: T2, BJ6PAD-N; test: Specific enzyme activity towards phenolic acid substrates, BJ6PAD-N; format: biochemical, Bacillus subtilis J6; conditions: 37 ℃, pH 6.0; pCA, FA, CafA 10 mmol/L, SA 6 mmol/L
Method in brief: as §2

[5] = tested on: BJ6PAD-N; test: as above; format: biochemical, Bacillus subtilis J6; conditions: BJ6PAD-N vs BJ6PAD
Method in brief: as §2

[6] = biological target: T1, BJ6PAD; test: Enzymatic kinetic parameters; format: biochemical, Bacillus subtilis J6
[7] = biological target: T2, BJ6PAD-N; test: Enzymatic kinetic parameters; format: biochemical, Bacillus subtilis J6
[8] = biological target: T1, BJ6PAD; test: Isothermal titration calorimetry of enzyme-substrate interaction, BJ6PAD; format: binding, Bacillus subtilis J6
Method in brief: (§3)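 Ni-purified His-tagged enzyme, eluted in […] buffer pH 7.9–8.1, was placed in the cell at 0.02 mmol/L. Each of four phenolic acid substrates (0.2 mmol/L in the same buffer) was in the syringe. All solutions were degassed 10 min. Twenty 2 µL injections were given 150 s apart at 37 °C with 350 rpm stirring. Thermodynamic parameters came from an independent-site model fit, in triplicate.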

[9] = biological target: T2, BJ6PAD-N; test: Isothermal titration calorimetry of enzyme-substrate interaction, BJ6PAD-N; format: binding, Bacillus subtilis J6
Method in brief: as §3

[10] = tested on: BJ6PAD-N; test: Enzymatic kinetic parameters; format: biochemical, Bacillus subtilis J6; conditions: BJ6PAD-N vs BJ6PAD
[11] = substrate: O=C(O)C=Cc1ccc(O)cc1; test: Enzymatic kinetic parameters; format: biochemical, Bacillus subtilis J6; conditions: pH 6.0

Molecule	Specific enzyme activity [3]	Specific enzyme activity [4]	Increase of specific enzyme activity of BJ6PAD-N compared with BJ6PAD [5] [%]	Km [6] [mM]	Vmax [6]	kcat [6]	Km [7] [mM]	Vmax [7]	kcat [7]	ΔG ([8]; ITC, 37 °C) [kcal/mol]	ΔH ([8]; ITC, 37 °C) [kcal/mol]	ΔG ([9]; ITC, 37 °C) [kcal/mol]	ΔH ([9]; ITC, 37 °C) [kcal/mol]	ΔS ([9]; ITC, 37 °C) [kJ/mol·K]	also measured
[K+] [K^+]															Residual enzyme activity ([1]; 1 mmol/L additive): 104.96 ± 0.24^b %; Residual enzyme activity ([1]; 5 mmol/L additive): 98.61 ± 1.46^b %; Residual enzyme activity ([2]; 1 mmol/L additive): 96.63 ± 2.16^a %; Residual enzyme activity ([2]; 5 mmol/L additive): 89.61 ± 1.14^a %
CCCCCCCCCCCCOS(=O)(=O)[O-].[Na+] [SDS, sodium dodecyl sulfate]															Residual enzyme activity ([1]; 1 mmol/L additive): 67.75 ± 1.3^a %; Residual enzyme activity ([2]; 1 mmol/L additive): 80.5 ± 0.91^b %
O=C(O)/C=C/c1ccc(O)c(O)c1 [caffeic acid]	92.34 ± 0.57^b IU/mg	100.88 ± 3.71^a IU/mg	9.25	3.54 ± 1.05	137.1 ± 8.87^b IU/mg	43.67 ± 3.61^b s^− 1	3.03 ± 0.12	139.3 ± 5.70^ab IU/mg	46.39 ± 1.55^ab s^− 1	-7.622	-8.444	-7.292	-14.9	-0.10	Kd [8]: 4.23 µM; Kd [9]: 7 µM
COc1cc(/C=C/C(=O)O)ccc1O [ferulic acid]	150.85 ± 2.15^b IU/mg	178.56 ± 1.58^a IU/mg	18.37	4.62 ± 0.01	229.73 ± 4.95^b IU/mg	73.17 ± 1.29^b s^− 1	8.42 ± 0.19	337.97 ± 7.10^a IU/mg	112.54 ± 1.93^a s^− 1	-8.384	-5.134	-6.016	-0.629	0.07	Kd ([8]; ITC, 37 °C): 1.25 µM; ΔS ([8]; ITC, 37 °C): 0.04 kJ/mol·K; Kd ([9]; ITC, 37 °C): 59.4 µM
O=C(O)/C=C/c1ccc(O)cc1 [p-coumaric acid]	209.82 ± 1.41^b IU/mg	248.96 ± 1.59^a IU/mg	18.65							-6.917	-14.71	-6.812	-1.45	0.07	Kd [8]: 12.8 µM; Kd [9]: 16.3 µM
COc1cc(/C=C/C(=O)O)cc(OC)c1O [sinapic acid]	17.37 ± 0.64^b IU/mg	23.42 ± 0.02^a IU/mg	34.83	4.19 ± 1.13	35.02 ± 6.03^a IU/mg	11.15 ± 1.57^a s^− 1	1.25 ± 0.11	29.48 ± 1.23^a IU/mg	9.82 ± 0.33^a s^− 1	-6.678	-10.25	-7.337	-0.098	0.10	Decrease in Km value of BJ6PAD-N compared with BJ6PAD [10]: 70.17%; Increase of catalytic efficiency (kcat/Km) of BJ6PAD-N over BJ6PAD [10]: 1.93 fold; Kd ([8]; ITC, 37 °C): 19.3 µM; Kd ([9]; ITC, 37 °C): 7.02 µM
B1															Km [11]: 6.87 ± 0.36^b mmol/L; Vmax [11]: 335 ± 5.45 µmol/min/mg; kcat [11]: 107 ± 1.42 s⁻¹; kcat/Km [11]: 15600 ± 1070 M⁻¹ s⁻¹
B2															Km [11]: 11.85 ± 0.56^a mmol/L; Vmax [11]: 536.4 ± 2.55 µmol/min/mg; kcat [11]: 179 ± 3.41 s⁻¹; kcat/Km [11]: 15070 ± 80 M⁻¹ s⁻¹

Source: article PMC12752248 (BMC Biotechnology, 2025)
